Experimental data taken from article PMC6641930 (ACS Omega, 2017).
Where “and” joins values, the source holds several entries; their conditions need not be identical. Equal entries are not always repeated. Where two headings read alike, the source gives them in different places. Blank lines part the entries; values can stand above or below the compound they belong to.

Experiments:
TTR fibrils [1] = target: T1, TTR fibrils (Homo sapiens, UniProt P02766); settings: two separate binding events, cited from earlier work
TTR fibrils [2] = target: T1, TTR fibrils; experiment: Titration of TTR fibrils on a fixed probe concentration; assay type: binding
In short: (§1)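 Fibrils (0–20 μM, monomer basis) are titrated onto fixed probe: 1 μM, or 0.5 μM for Aβ1-42 fibrils. Buffers are pH 3.0 for TTR, insulin and lysozyme, and PBS pH 7.5 for Aβ1-42 (10 μM, 37 °C, 24 h quiescent). Samples equilibrate 30 min at room temperature. Excitation 330 nm, emission 350–700 nm. Kd comes from a one-site nonlinear fit with fixed Bmax correcting for unbound probe. SD is from two independent binding series.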

insulin fibrils [3] = target: T2, insulin fibrils (Bos taurus, UniProt P01317); experiment: Titration of insulin fibrils on a fixed probe concentration; assay type: binding, Bovine
T2 sequence (P01317 25-54 limits assumed): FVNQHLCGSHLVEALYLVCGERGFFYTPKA
T2 sequence (P01317 85-105 limits assumed): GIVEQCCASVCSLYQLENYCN
In short: as §1

lysozyme fibrils [4] = target: T3, lysozyme fibrils (Gallus gallus, UniProt P00698); experiment: Titration of lysozyme fibrils on a fixed probe concentration; assay type: binding, chicken
T3 sequence (P00698 19-147): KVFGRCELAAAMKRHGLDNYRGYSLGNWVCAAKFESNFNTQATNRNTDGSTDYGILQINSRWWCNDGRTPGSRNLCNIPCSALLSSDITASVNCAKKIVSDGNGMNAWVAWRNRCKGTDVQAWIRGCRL
In short: as §1

Aβ1-42 fibrils [5] = target: T4, Aβ1-42 fibrils (Homo sapiens, UniProt P05067); experiment: Titration of Aβ1-42 fibrils on a fixed probe concentration; assay type: binding
T4 sequence (P05067 672-713): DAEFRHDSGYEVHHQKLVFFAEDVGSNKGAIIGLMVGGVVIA
In short: as §1

TTR fibrils [6] = target: T1, TTR fibrils; experiment: Fluorescence emission of probe bound to TTR fibrils; assay type: binding; settings: 5 μM fibrils + 1 μM probe; pH 3.0; excitation 330 nm
In short: (§2)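 Fibrils made from pH 3.0 (TTR: purified WT TTR in 50 mM NaAc/100 mM NaCl; bovine insulin or hen lysozyme: 200 μM in 25 mM HCl pH 1.6 at 65 °C, then dialysed into NaAc/NaCl pH 3.0). 1.0 μM probe from DMSO stock mixed with 5 μM fibrils (monomer basis) in HOAc/NaAc pH 3.0. Excitation 330 nm, emission 350–600 nm. Fold increase taken relative to free probe in buffer.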

insulin fibrils [7] = target: T2, insulin fibrils; experiment: Fluorescence emission of probe bound to insulin fibrils; assay type: binding, Bovine; settings: pH 3.0
In short: as §2

lysozyme fibrils [8] = target: T3, lysozyme fibrils; experiment: Fluorescence emission of probe bound to lysozyme fibrils; assay type: binding, chicken; settings: pH 3.0
In short: as §2

Aβ1-42 fibrils [9] = target: T4, Aβ1-42 fibrils; experiment: Fluorescence emission of probe bound to Aβ1-42 fibrils; assay type: binding; settings: PBS buffer pH 7.5
In short: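 Recombinant Aβ1-42 (extra N-terminal Met), solubilised in 6 M GuHCl and gel-filtered into PBS pH 7.5. […] Probe (1.0 μM, from DMSO stock) mixed with 5 μM fibrils or freshly dissolved monomer (monomer basis) in PBS pH 7.5. Emission spectra at 330 nm excitation, identical settings.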

native Aβ1-42 = native Aβ1-42 (Homo sapiens, UniProt P05067); experiment: Fluorescence emission of probe with freshly dissolved native Aβ1-42; assay type: binding; settings: 5 μM native Aβ1-42 + 1 μM probe; PBS buffer
native Aβ1-42, sequence (P05067 672-713): as above
In short: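 Probe (1.0 μM final, from DMSO stock) is read free in buffer or with 5 μM native protein (monomer basis). Buffers are HOAc/NaAc pH 3.0 or PBS pH 7.5. Aβ1-42 is recombinant with an extra N-terminal Met, freshly gel-filtered monomer in PBS pH 7.5. Spectra are recorded at 330 nm excitation, 350–600 nm emission, with identical instrument settings.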

[10] = UV-vis absorption and fluorescence spectra in methanol; assay type: physicochemical
In short: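 Absorption is read in methanol in a 1 cm quartz cuvette at room temperature, at 20 μM and at four concentrations (50–5 μM, or 10–2 μM for one probe) for ε. Fluorescence of 20 μM probe in methanol uses 330 nm excitation, 350–600 nm emission and 1 nm resolution.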

Fluorescence lifetime = assay type: physicochemical; settings: A: degassed methanol, [probe] = 5 μM
In short: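 TCSPC decays of 5 μM probe in argon-degassed methanol, excited at 337 nm and monitored at each emission maximum at room temperature. Instrument response is determined with a fibril solution. Decays are fitted to a sum of exponentials, with fit quality judged by χ2, residual distribution and residual autocorrelation. Average lifetime is calculated from amplitudes and lifetimes. Lifetime uncertainty is within 10%.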

Aβ1-42 fibrils [11] = target: T4, Aβ1-42 fibrils; experiment: Fluorescence lifetime
In short: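 Time-correlated single photon counting on 5 μM probe with 20 μM Aβ1-42 fibrils (monomer basis) in PBS pH 7.5 at 25 °C, not degassed. Excitation 337 nm; decay recorded at the bound-probe emission maximum. Instrument response is measured with fibril solution. Multi-exponential fits are judged by χ2 and residuals. Uncertainty is within 10%.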

insulin fibrils [12] = target: T2, insulin fibrils; settings: read-out: Kd of ThT binding to insulin fibrils; one binding site; cited from earlier work
lysozyme fibrils [13] = target: T3, lysozyme fibrils; settings: two binding sites, cited from earlier work
[14] = cited from earlier work
[15] = 5 μM fibrils (monomer basis) + 1 μM probe, versus free probe
[16] = 5 μM fibrils + 1 μM probe, excitation 330 nm
[17] = B: bound to Aβ1-42 fibrils in PBS buffer
[18] = B: bound to Aβ1-42 fibrils in PBS buffer, [probe] = 5 μM, [fibrils] = 20 μM

SMILES: Oc1ccc(/C=C/c2cccc3ccccc23)cc1O [Compound 1, (E)-4-(2-(naphthalen-1-yl)vinyl)benzene-1,2-diol]
Kd (TTR fibrils [1]; read-out: Kd1, TTR fibrils (high-affinity binding site)): 0.11 µM
Kd (TTR fibrils [1]; read-out: Kd2, TTR fibrils): > 10 µM

Kd (TTR fibrils [2]): 15.1 ± 0.9 µM
Kd (insulin fibrils [3]): 8 ± 1.6 µM
Kd (lysozyme fibrils [4]): 7 ± 1.6 µM
Kd (Aβ1-42 fibrils [5]): 4.3 ± 0.2 µM
λem2: emission maxima of probe bound to TTR fibrils (TTR fibrils [6]): 395 nm
Int: fold increase in fluorescence intensity upon binding to insulin fibrils (insulin fibrils [7]; [15]): 7.5 fold
λem2: emission maxima of probe bound to insulin fibrils (insulin fibrils [7]; [16]): 382 nm
Int: fold increase in fluorescence intensity upon binding to lysozyme fibrils (lysozyme fibrils [8]; [15]): 3.8 fold
λem2: emission maxima of probe bound to lysozyme fibrils (lysozyme fibrils [8]; [16]): 382 nm
Int: fold increase in fluorescence intensity upon binding to Aβ1-42 fibrils (Aβ1-42 fibrils [9]; [15]): 2.6 fold
λem2: emission maxima of probe bound to Aβ1-42 fibrils (Aβ1-42 fibrils [9]; [16]): 384 nm
Stokes shift [10]: 61 nm
λmax (abs) [10]: 325 nm
λmax (em) ([10]; excitation 330 nm, [probe] = 20 μM): 386 nm
ε ([10]; four concentrations): 25 038 L·M^–1 cm^–1
α1 (normalized pre-exponential factor) (Fluorescence lifetime): 1
λem1 (emission wavelength of decay) (Fluorescence lifetime): 395 nm
τavg (average fluorescence lifetime) (Fluorescence lifetime): <0.05 ns
τ1 (Fluorescence lifetime; excitation 337 nm): < 0.05 ns
α1 (normalized pre-exponential factor) (Aβ1-42 fibrils [11]; [17]): 0.86
α2 (normalized pre-exponential factor) (Aβ1-42 fibrils [11]; [17]): 0.14
τ2 (Aβ1-42 fibrils [11]; [17]): 2.31 ns
τavg (average fluorescence lifetime) (Aβ1-42 fibrils [11]; B: bound to Aβ1-42 fibrils in PBS buffer pH 7.5, [probe] = 5 μM, [fibrils] = 20 μM): 1.3 ns and 1.33 ns
λem1 (emission wavelength of decay) (Aβ1-42 fibrils [11]; [18]): 410 nm
τ1 (Aβ1-42 fibrils [11]; [18]): 0.28 ns
SMILES: Oc1ccc(/C=C/c2ccccc2)cc1O [Compound 2, (E)-4-Styrylbenzene-1,2-diol]
fluorescence / binding with freshly prepared native Aβ1-42 (native Aβ1-42): Neither 2, 4, or 5 fluoresced appreciably

SMILES: Cc1ccc2c(c1)sc(-c1ccc(N(C)C)cc1)[n+]2C [ThT, thioflavin T]
Kd (insulin fibrils [12]): 10.4 µM
Kd (lysozyme fibrils [13]; read-out: Kd1 of ThT binding to lysozyme fibrils): 0.13 µM
Kd (lysozyme fibrils [13]; read-out: Kd2 of ThT binding to lysozyme fibrils): 17.9 µM
average fluorescence lifetime t1/2 [14]: < 1 ns
